# Compounds with a hit are over-represented: about 2.2% of the library has one in this group of screens.
# dFosB act-1: activators of mouse delta FosB homodimer; P13346; purified delta FosB, TAMRA-CDK5 oligo fluorescence polarization; percent of positive-control signal above neutral wells; activation, % at 25 µM; actives 0.99% (n = 340,000);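 active = mean activation above about 17%, with every replicate also reaching it, limit read from the data, passing the limit was not always enough; inconclusive = only one of the two conditions met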
# FGF22 binding-1: shifts melting point of recombinant human FGF22. Q9HCT0. recombinant FGF22 thermal shift, SYPRO orange fluorescence; percent of sucrose octasulfate shift, DMSO zero. activity (Tm shift, normalised), % at 9.99 µM. actives 1.5% (n = 340,000);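 active = mean Tm shift, scaled 0 neutral to 100 positive control, at about 1.3% or above, every replicate too, limit read from the data; inconclusive = no clear call, values can overlap the other calls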
# Target sequence (Q9HCT0 whole entry, looked up): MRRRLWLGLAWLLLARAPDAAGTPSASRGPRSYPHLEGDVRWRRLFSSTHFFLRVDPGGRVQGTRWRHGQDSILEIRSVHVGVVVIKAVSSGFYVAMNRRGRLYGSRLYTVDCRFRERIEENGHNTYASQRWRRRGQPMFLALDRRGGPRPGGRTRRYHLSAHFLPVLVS
# F508del corr: CFTR F508del correction in bronchial cells | activity (quench increase), % at 7.58 µM | CFBE cells, YFP halide quenching; stimulated with forskolin plus potentiator P3; % fluorescence drop versus neutral controls | actives 0.36% (n = 350,000) | AID 720511;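 active = mean added fluorescence quench of at least 8% versus neutral control, with both replicates also reaching 8%; inconclusive = only one of the mean or replicate conditions met; inactive = mean below 8% and not both replicates reaching 8%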;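 also: cells transiently co-express mutant CFTR-F508del with the halide-sensitive YFP; corrector assay measuring rescue of mutant channel to the surface after 24 h compound exposure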
# S100A4 inh HTS: inhibitors of human S100A4 binding to myosin IIA peptide. P26447. S100A4/TAMRA-MyoIIA peptide fluorescence polarization. inhibition, % at 10.7 µM. actives 0.14% (n = 360,000). AID 652163;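 active = mean inhibition of at least 70% across replicates, with every replicate also reaching that level; inconclusive = mean inhibition reaches 70% but some replicates fall short; inactive = mean inhibition below 70%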
# Target sequence (P26447 whole entry, looked up): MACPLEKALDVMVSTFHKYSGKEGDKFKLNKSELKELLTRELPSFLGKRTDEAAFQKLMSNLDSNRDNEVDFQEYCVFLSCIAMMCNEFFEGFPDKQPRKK
#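 Material: S100A4 monomer (human). Medium: Calcium-containing HEPES buffer, pH 7.2. Probe or stimulus: labelled myosin peptide probe, 5 nM. Compound dosing: one concentration per compound. Timing: polarization read 5 min after assay mix addition, stable 5–60 min. Benchmarks: DMSO as neutral control, TFP as positive control.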
# dFosB act-2: activators of mouse delta FosB homodimer DNA binding. shares compounds with dFosB act-1. purified delta FosB, TAMRA-CDK5 oligo fluorescence polarization; normalised: neutral wells 0, positive control 100. activation, % at 24.9 µM. 2,400 tested, under 10 active. AID 588690;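 active = highest replicate activation at or above 34% and every replicate reaching that threshold; inconclusive = meets only one of the two criteria; inactive = meets neither criterion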;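 also: higher polarization means more probe DNA bound by delta FosB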
# FGF22 binding-2: binds human FGF22 shifting its melting temperature; shares compounds with FGF22 binding-1; recombinant FGF22 thermal shift, SYPRO orange fluorescence; thermal shift activity, °C (ΔTm) at 38 µM; actives 2% (n = 1,000);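 active = fitted rise in melting shift crosses a set limit at or below the top valid dose tested; inconclusive = flat fit at mid-level activity, or a poor quality fit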
# TSA no protein: counter-screen for FGF22 binders: compound-only thermal shift, no protein. AC50, µM (titrated, usually from 38 µM). compound-only SYPRO orange thermal shift counter-screen. AID 743019. actives 2% (n = 1,000). shares compounds with FGF22 binding-1;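 active = rising signal whose fitted curve reaches the 0.54 level within the top valid dose, showing a melting point, actives reach about 13 µM in these data; inactive = the rest, including activity in the opposite direction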; also: value is where the raw curve crosses a fixed level and not half-maximal
# Starred values were filed as active, the others as inactive; i = inactive; ? = inconclusive; nt = not tested or not shown; [ ] = dose if it differs, or a comment.
SMILES,dFosB act-1,FGF22 binding-1,F508del corr,S100A4 inh HTS,FGF22 binding-2,TSA no protein,others
CC(=O)Nc1ccc(S(=O)(=O)N2Cc3ccccc3-n3nncc3C2)cc1,nt,23*,-2,-2,0.12,i,
O=C(Cc1ccccn1)N1CCCCN2[C@@H](CO)[C@@H](c3ccc(Br)cc3)[C@@H]2C1,nt,1,2,1,nt,nt,
COCC#Cc1ccc([C@@H]2[C@@H](CO)N3CCCCN(C(=O)Cc4ccccn4)C[C@@H]23)cc1,nt,0,2,-31,nt,nt,
COc1cccc(-c2ccc([C@H]3[C@@H](CO)N4CCCCN(C(=O)Cc5ccncc5)C[C@@H]34)cc2)c1,nt,0,0,-7,nt,nt,
CC1([N+](=O)[O-])COP(=O)(NC2CC2)OC1 (centres undefined),6,46*,-1,-1,nt,i,
NC(N)=Nc1ccc2[nH]c3c(c2c1)C[C@@]1(O)[C@H]2Cc4ccc(O)c5c4[C@@]1(CCN2CC1CC1)C3O5 (some centres undefined),45*,0,-1,-1,nt,nt,dFosB act-2=5
Cc1cc(NC(=O)COC(=O)c2c(C)nn(Cc3ccccc3)c2C)no1,-2,nt,nt,nt,nt,nt,
O=C(/C=C/c1c[nH]c2ccccc12)c1c(O)n(CCc2ccccc2)c(=O)[nH]c1=O,22*,0,nt,32,nt,nt,dFosB act-2=?
CCCCn1c(=O)c(C(=O)Nc2ccccc2S(N)(=O)=O)c(O)c2ccccc21,-12,nt,nt,nt,nt,nt,
c1cncc(-c2ccc(C3[C@H]4CNC[C@@H]3N4CC3CC3)cc2)c1 (some centres undefined),nt,0,4,nt,nt,nt,
COC(=O)[C@@H]1[C@@H](CO)[C@@H]2Cn3c(cccc3=O)[C@H]1N2C(=O)C1CCCC1,nt,-1,2,-5,nt,nt,
COc1cccc(-c2ccc([C@@H]3[C@@H](CO)N4CCCCN(C(=O)Cc5ccncc5)C[C@@H]34)cc2)c1,nt,1.4*,0,-5,0.065[42 µM],i,
Cc1cc(NC(=O)COC(=O)c2c(C)nn(Cc3ccccc3Cl)c2Cl)no1,46*,nt,nt,nt,nt,nt,dFosB act-2=-13
O=C(N/N=C/c1c(O)n(C2CC2)c(=S)[nH]c1=O)c1ccccc1O,-2,nt,nt,nt,nt,nt,
Cc1cc(OCC(=O)NC(Cc2ccc(Cl)cc2)C(=O)O)c2c3c(c(=O)oc2c1)CCC3 (centres undefined),-15,1.7*,1,-10,-0.15,i,
COc1ccc(-c2ccc3n(c2=O)C[C@H]2[C@H](CO)[C@@H](C(=O)O)[C@@H]3N2C(=O)c2ccccc2F)cc1,nt,0,nt,-23,nt,nt,
CN1/C(=C\C=Nc2ccccc2)C(C)(C)c2ccccc21,26*,nt,nt,-48,nt,nt,dFosB act-2=6
C/C=C/c1ccc([C@H]2[C@@H](CO)N3CCCCN(C(=O)Cc4ccncc4)C[C@H]23)cc1,nt,0,0,-6,nt,nt,
C=CCN(CC=C)Cc1c[nH]c2ccccc12,nt,0,2,-11,nt,nt,
CC=Cc1ccc2n(c1=O)C[C@H]1[C@H](CO)[C@@H](C(=O)N(C)C)N[C@@H]21 (mixture of isomers),nt,1.7*,-2,9,0.031,i,
O=C(NCCN1CCC2(CC1)C(=O)NCN2c1ccccc1)c1ccc2ccccc2c1,nt,1.9*,-1,-5,0.034,i,
O=C(Cc1ccncc1)N1CCCCN2[C@@H](CO)[C@@H](c3ccc(C#Cc4ccccc4F)cc3)[C@@H]2C1,nt,nt,1,nt,nt,nt,
CCCCCn1c(=O)c(C(=O)Nc2ccccc2S(N)(=O)=O)c(O)c2ccccc21,63*,0,-3,4,nt,nt,dFosB act-2=?
C[C@H]1CN([C@@H](C)CO)C(=O)CCCn2cc(nn2)CO[C@@H]1CN(C)C(=O)Oc1ccc2ccccc2c1,nt,0,-2,1,nt,nt,
CN(C)Cc1c[nH]c2ccccc12,-7,19*,-3,-2,0.045,i,
COC(=O)[C@H]1N[C@H]2c3ccc(C4=CCCC4)c(=O)n3C[C@H]2[C@@H]1CO,nt,0,nt,-16,nt,nt,
Cc1ccccc1-n1c(O)c(/C=N/NC(=O)c2ccccc2O)c(=O)[nH]c1=S,2,1.8*,-3,-20,-0.058,i,
O=C(Nc1ccccc1)c1cccn(Cc2ccccc2)c1=O,-14,1.4*,4,-1,-0.16,i,

# From PubChem BioAssay
